Measured values as given in ChEMBL document CHEMBL1139714, “Effects of alpha-substitutions on structure and biological activity of anticancer chalcones” (Bioorg Med Chem Lett, 2006).

Experiments:
K562 = assay: Cytotoxicity against human K562 cells after 5 days by MTT assay; assay type: cell-based; settings: K562, 120 h
In short: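 K562 human chronic myelogenous leukaemia cells were cultured at 37 °C with drug for 5 days, and growth was read by MTT assay. IC50 was taken as the concentration giving 50% inhibition of cell growth.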

Tubulin = assay: Inhibition of tubulin; assay type: protein-complex assay, Homo sapiens

Row | IC50 (Tubulin) [µM] | SMILES | IC50 (K562) [µM]
1 | – | COc1ccc(/C=C(\F)C(=O)c2cc(OC)c(OC)c(OC)c2)cc1Br | 6
2 | – | COc1ccc(/C=C(\C#N)C(=O)c2cc(OC)c(OC)c(OC)c2)cc1Br | > 10
3 | – | COc1ccc(/C=C(\C#N)C(=O)c2cc(OC)c(OC)c(OC)c2)c(F)c1 | > 10
4 | – | CCOC(=O)/C(=C/c1ccc(OC)c(OC)c1OC)C(=O)c1cc(OC)c(OC)c(OC)c1 | > 10
5 | – | COc1ccc(/C=C(\C#N)C(=O)c2cc(OC)c(OC)c(OC)c2)cc1O | 4.2
6 | – | COc1cc(C(=O)/C(F)=C/c2ccc(OC)c(OC)c2OC)cc(OC)c1OC | 10
7 | – | COc1cc(C(=O)/C(C#N)=C/c2ccc(C(F)(F)F)cc2)cc(OC)c1OC | > 10
8 | – | COc1cc(C(=O)/C(C#N)=C/c2ccc(OC)c(OC)c2OC)cc(OC)c1OC | > 10
9 | – | COc1ccc(/C=C(\C#N)C(=O)c2cc(OC)c(OC)c(OC)c2)cc1F | > 10
10 | 4.6 | COc1ccc(/C=C(\F)C(=O)c2cc(OC)c(OC)c(OC)c2)cc1 | 0.39
11 | – | COc1ccc(/C=C(\C#N)C(=O)c2cc(OC)c(OC)c(OC)c2)cc1OC | > 10
12 | – | CCOC(=O)/C(=C\c1ccc(OC)c(O)c1)C(=O)c1cc(OC)c(OC)c(OC)c1 | 0.87
13 | – | CCOC(=O)/C(=C/c1ccc(OC)c(OC)c1)C(=O)c1cc(OC)c(OC)c(OC)c1 | > 10
14 | – | COc1ccc(/C=C(\F)C(=O)c2cc(OC)c(OC)c(OC)c2)cc1F | 0.77
15 | – | COc1ccc(/C=C(\F)C(=O)c2cc(OC)c(OC)c(OC)c2)cc1OC | 1.21
16 | – | COc1ccc(/C=C(\C#N)C(=O)c2cc(OC)c(OC)c(OC)c2)cc1 | > 10
17 | – | COc1ccc(/C=C(\F)C(=O)c2cc(OC)c(OC)c(OC)c2)c(F)c1 | 1.19
18 | 0.6 | COc1ccc(/C=C(\F)C(=O)c2cc(OC)c(OC)c(OC)c2)cc1O | 0.0137
19 | – | COc1ccc(/C=C(\C#N)C(=O)c2cc(OC)c(OC)c(OC)c2)cc1O[Si](C)(C)C(C)(C)C | > 10
20 | – | COc1cc(C(=O)/C(F)=C/c2ccc3c(c2)OCO3)cc(OC)c1OC | 0.8
21 | – | CCOC(=O)/C(=C/c1ccc(OC)c(O[Si](C)(C)C(C)(C)C)c1)C(=O)c1cc(OC)c(OC)c(OC)c1 | 4.29
22 | 10 | COc1ccc(/C=C/C(=O)c2cc(OC)c(OC)c(OC)c2)cc1O | –
23 | 1.8 | COc1ccc(/C=C(\C)C(=O)c2cc(OC)c(OC)c(OC)c2)cc1O | –
24 | – | CCOC(=O)/C(=C/c1ccc(OC)cc1)C(=O)c1cc(OC)c(OC)c(OC)c1 | > 10
25 | – | COc1cc(C(=O)/C(C#N)=C/c2ccc3c(c2)OCO3)cc(OC)c1OC | > 10
